Data set [1] deals with Mus musculus. In words: Clonic seizures was evaluated after 0.5 hr in 3-mercaptopropionic acid test in mice at a dose of 119 mg/kg. The class given is functional. The method in brief: (§1)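 Male NMRI mice (18-25 g). Test compound dissolved in DMSO, given ip at 2 mL/kg. Convulsant given 30 min or 3 h later: pentylenetetrazole (85 or 120 mg/kg) sc in saline, or 3-mercaptopropionic acid 40 mg/kg ip in saline. Mice caged singly and watched 30 min. Clonic and tonic seizures and deaths counted, expressed as % of animals.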

Data set [2] has as its system Mus musculus. In words: Clonic seizures was evaluated after 0.5 hr in pentylenetetrazole test in mice at a dose of 120 mg/kg. It is filed as functional. The method in brief: as §1
In data set [3] the test system is Mus musculus. In words: Clonic seizures was evaluated after 0.5 hr in pentylenetetrazole test in mice at a dose of 85 mg/kg. The class given is functional.
The test system of data set [4] is Mus musculus. The experiment in a line: Clonic seizures was evaluated after 3h in 3-mercaptopropionic acid test in mice at a dose of 119 mg/kg. It is filed as functional. An outline of the steps: as §1
Data set [5] has as its system Mus musculus. In words: Clonic seizures was evaluated after 3h in pentylenetetrazole test in mice at a dose of 85 mg/kg. The class given is functional.
The subject of data set [6] is Mus musculus. In words: Compound was tested for anticonvulsant activity in maximal electroshock seizure(MES) test after 3 hours upon intraperitoneal administration to mice. The class given is functional. The following applies: ip. The method in brief:
(§2)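 Male OF1 mice (15-25 g), free access to water only during testing. Compound given ip and maximal electroshock applied at 30 min or 3 h. Typically 8-10 mice per compound, dose and time point. Screening at initial 0.4 mmol/kg, scored as protected/tested.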

The subject of data set [7] is Mus musculus. The experiment in a line: Compound was tested for anticonvulsant activity in maximal electroshock seizure(MES) test after 30 min upon intraperitoneal administration to mice. It is filed as functional. The following applies: ip, 0.5 h. The method in brief: as §2
Data set [8] has as its system Mus musculus. In words: Tonic seizures was evaluated after 0.5 hr in 3-mercaptopropionic acid test in mice at a dose of 119 mg/kg. The class given is functional. The method in brief:
(§3)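 Male NMRI mice (18-25 g) received test agent ip at 119 mg/kg, dissolved in DMSO, 2 mL/kg. 40 mg/kg 3-mercaptopropionic acid in saline was injected ip 30 min or 3 h later. Percentage of animals with tonic seizures was recorded.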

The subject of data set [9] is Mus musculus. The experiment in a line: Tonic seizures was evaluated after 0.5 hr in pentylenetetrazole test at a dose of 120 mg/kg. The class given is functional. The method in brief:
(§4)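 Male NMRI mice (18-25 g) were dosed ip at 119 mg/kg in DMSO (2 mL/kg). At 30 min or 3 h, pentylenetetrazole in saline was given sc at 85 or 120 mg/kg (the convulsant dose named in each line). Mice were observed individually for 30 min, with clonic and tonic seizures and deaths noted as percent of animals.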

Data set [10] deals with Mus musculus. In words: Tonic seizures was evaluated after 0.5 hr in pentylenetetrazole test at a dose of 85 mg/kg. The class given is functional. An outline of the steps: as §4
Data set [11] concerns Mus musculus. The experiment in a line: Tonic seizures was evaluated after 0.5 hr in strychnine test in mice at a dose of 119 mg/kg. It is filed as functional. The method in brief: (§5)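 Male NMRI mice (18-25 g) were dosed ip at 119 mg/kg in DMSO (2 mL/kg). At 30 min or 3 h, strychnine chlorhydrate in saline was given sc (1.2 mg/mL, 1 mL/kg). Mice were observed individually for 30 min, with tonic seizures and lethality recorded as percent of animals.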

For data set [12], the system named is Mus musculus. The experiment in a line: Tonic seizures was evaluated after 3h in 3-mercaptopropionic acid test in mice at a dose of 119 mg/kg. It is filed as functional. An outline of the steps:
as §3

The test system of data set [13] is Mus musculus. In words: Tonic seizures was evaluated after 3h in pentylenetetrazole test at a dose of 85 mg/kg. It is filed as functional. The method in brief:
as §4

The subject of data set [14] is Mus musculus. The experiment in a line: Tonic seizures was evaluated after 3h in strychnine test in mice at a dose of 119 mg/kg. It is filed as functional. The method in brief:
as §5

Data set [15] is described as follows: Lethality was evaluated after 0.5 hr in 3-mercaptopropionic acid test in mice at a dose of 119 mg/kg. The class given is ADME, organism-based. On the set-up: dose 119 mg/kg. The following applies: mouse, in vivo. An outline of the steps:
(§6)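 Male NMRI mice (18-25 g, bred in-house) got test compound ip at 119 mg/kg, dissolved in DMSO and given at 2 mL/kg. At 30 min or 3 h after dosing, 3-mercaptopropionic acid in saline was injected ip at 40 mg/kg. Deaths were recorded and reported as percent lethality.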

Data set [16] is described as follows: Lethality was evaluated after 0.5 hr in pentylenetetrazole test in mice at a dose of 120 mg/kg. It is filed as ADME, organism-based. The arrangement: dose 120 mg/kg. The following applies: mouse, in vivo. An outline of the steps: (§7)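 Male NMRI mice (18-25 g) got compound ip at 119 mg/kg in DMSO (2 mL/kg). At 30 min or 3 h after dosing, pentylenetetrazole in saline was given sc at 85 or 120 mg/kg. Mice were caged singly and watched for 30 min, noting clonic and tonic seizures and deaths. Lethality is given as a percentage.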

A short description of data set [17]: Lethality was evaluated after 0.5 hr in pentylenetetrazole test in mice at a dose of 85 mg/kg. The class given is ADME, organism-based. On the set-up: dose 85 mg/kg. The conditions noted are these: mouse, in vivo. An outline of the steps:
as §7

Data set [18] is described as follows: Lethality was evaluated after 0.5 hr in strychnine test in mice at a dose of 119 mg/kg. It is filed as ADME, organism-based. On the set-up: dose 119 mg/kg. The following applies: mouse, in vivo. The method in brief:
(§8)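 Male NMRI mice (18-25 g) got compound ip at 119 mg/kg in DMSO (2 mL/kg). At 30 min or 3 h after dosing, strychnine chlorhydrate in saline (1.2 mg/mL) was injected sc at 1 mL/kg. Mice were caged singly and observed for 30 min, recording seizure onset, tonic seizures and lethality (%).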

Data set [19] is described as follows: Lethality was evaluated after 3h in 3-mercaptopropionic acid test in mice at a dose of 119 mg/kg. The class given is ADME, organism-based. The arrangement: dose 119 mg/kg. The conditions noted are these: mouse, in vivo. An outline of the steps:
as §6

The nature of data set [20]: Lethality was evaluated after 3h in pentylenetetrazole test in mice at a dose of 85 mg/kg. The class given is ADME, organism-based. On the set-up: dose 85 mg/kg. The conditions noted are these: mouse, in vivo. An outline of the steps:
as §7

Data set [21] is described as follows: Lethality was evaluated after 3h in strychnine test in mice at a dose of 119 mg/kg. The class given is ADME, organism-based. The arrangement: dose 119 mg/kg. The following applies: mouse, in vivo. The method in brief: as §8
Data set [22] is described as follows: Lipophilicity value was evaluated. It is filed as physicochemical. The conditions noted are these: RP-HPLC. An outline of the steps:
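Lipophilicity by RP-HPLC on a C18 column at 1.0 mL/min. Mobile phases were 10-50% […] with 50-90% 0.01 M phosphate buffer pH 7.4. Triplicate runs per eluent. log k_o extrapolated from at least four eluent compositions. ClogP also calculated.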

The structures appear in SMILES notation.

For `O=C(CNC(=O)OCc1ccccc1)NCc1ccccc1`, the Clonic seizures in [1] was 83%; in [2], 83%; in [3] it was 67%; in data set [4] it was 100%; in data set [5], 80%. Further, the ED50 in [6] was 11.6 mg/kg; in data set [7], 4.8 mg/kg. Further, the Tonic seizures amounted to 17% in data set [8]; 0% in data set [9]; 0% in [10]; 33% in data set [11]; 0% in data set [12]; 70% in [13]. Also, the Tonic seizures in [14] came out at 80%. Besides, the Lethality in data set [15] came out at 0%; in [16], 50%; in data set [17], 22%; in data set [18] it was 17%; in [19], 30%; in data set [20], 60%. For the same molecule, the Lethality in [21] is recorded as 80%. In addition, in data set [22], the “Log Ko” value was found to be 3.5.

The record behind these values is ChEMBL document CHEMBL1131201, “N-(benzyloxycarbonyl)glycine esters and amides as new anticonvulsants” (J Med Chem, 1998).
